Compound activity as filed in PubChem.
hERG protect: hERG rescue from dofetilide block, primary screen, cell-based, CHO-hERG, FluxOR thallium flux, dofetilide IC70. 310,000 tested, 0.51% active. dofetilide IC70 present. AID 1511, 2009. activation (rescue from dofetilide block), less the hit threshold, % at 10 µM;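 active means activation above the mean of controls blocked by dofetilide plus 5 SD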;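 further: thallium influx through hERG after potassium depolarization seen as dye fluorescence rise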
Kir21 inh: inhibitors of mouse Kir2.1 inward-rectifier potassium channel | Inward rectifier potassium channel 2 (Mus musculus), P35561 | HEK293-Kir2.1, FluxOR thallium flux fluorescence; stronger effect = lower value | B-score at 10 µM | 310,000 tested, 0.85% active | AID 1672, 2009;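 active means fluorescence ratio B-score at or below minus 3 SD of library scores, with starting-brightness B-score within 2 SD, cut at about -4.2 in these data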;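 further: channel flux triggered by added potassium and thallium sulfate stimulus; B-score of peak minus minimum fluorescence over baseline after thallium stimulus; more negative B-score means stronger Kir2.1 block with less thallium influx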
KCNK9 block: KCNK9 potassium channel inhibitors, primary screen, HEK293 cells, thallium flux; Potassium channel subfamily K member 9 (Homo sapiens), Q9NPC2; FluxOR thallium flux fluorescence; stronger effect = lower value; B-score at 10 µM; 310,000 tested, 1.2% active; AID 488922, 2010;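 active means ratio B-score over 3 SD below the library mean, with starting fluorescence within 5 SD of its mean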;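 further: negative B-score means less thallium flux so channel inhibition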
Target sequence (Q9NPC2 whole entry, looked up): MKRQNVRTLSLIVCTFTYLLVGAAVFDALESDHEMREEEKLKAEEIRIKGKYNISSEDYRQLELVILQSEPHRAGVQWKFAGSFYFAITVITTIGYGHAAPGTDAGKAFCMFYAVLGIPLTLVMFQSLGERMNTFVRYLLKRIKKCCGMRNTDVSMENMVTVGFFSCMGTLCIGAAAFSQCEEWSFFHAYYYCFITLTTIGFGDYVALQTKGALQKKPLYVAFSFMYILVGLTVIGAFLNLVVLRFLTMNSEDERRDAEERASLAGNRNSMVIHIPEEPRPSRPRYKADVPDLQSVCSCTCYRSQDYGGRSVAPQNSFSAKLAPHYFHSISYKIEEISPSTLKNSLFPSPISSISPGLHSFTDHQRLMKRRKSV
KCNQ1 inh: inhibitors of human KCNQ1 channel, primary screen, cell-based, thallium flux, high-throughput; Potassium voltage-gated channel subfamily KQT member 1 (Homo sapiens), P51787; B-score at 10 µM; CHO-K1 KCNQ1, FluxOR thallium flux fluorescence; stronger effect = higher value; 310,000 tested, 1.3% active;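 active means compounds whose thallium flux B-score, printed positive for inhibition, exceeds three library SD while starting fluorescence stays within three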;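 further: channel opened by potassium depolarization with thallium stimulus after 20 min compound exposure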
KCNQ1 act: potentiators or activators of KCNQ1 channel, primary screen, cell-based, thallium flux, high-throughput | CHO-K1 KCNQ1, thallium flux FluxOR fluorescence; stronger effect = higher value | B-score at 10 µM | AID 2648, 2010 | 310,000 tested, 0.35% active;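 active means fluorescence ratio B-score, a plate-corrected score, at least three library SD, with initial intensity B-score within 5 SD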
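System: CHO-K1 cells stably expressing KCNQ1 / Medium: assay buffer for compound exposure, DMSO matched across wells / Reagent: thallium- and potassium-containing depolarizing buffer / Compound: one concentration, matched DMSO / Incubation: 20 min compound pretreatment at room temperature / Measured by: kinetic FluxOR fluorescence, 10 s baseline plus 110 s post-stimulus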
KCNK3 inh: human KCNK3 channel inhibitors, primary screen, CHO cells, FluxOR thallium flux, B-score. 340,000 tested, 0.84% active. B-score at 10 µM. Potassium channel subfamily K member 3 (Homo sapiens), O14649. FluxOR fluorescence; stronger effect = lower value;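 active means B-score under library mean minus 4 SD, starting fluorescence ratio at most library mean plus 5 SD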;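 further: more negative B-score means stronger inhibition of thallium flux through KCNK3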
Starred values were filed as active, the others as inactive; i = inactive; · = no result shown. The list is not random: actives were taken first. Their share in the collection is about 3.8%.

SMILES	hERG protect	Kir21 inh	KCNK9 block	KCNQ1 inh	KCNQ1 act	KCNK3 inh
O=C1C(Cl)=C(N2CCCCCC2)C(=O)N1c1ccccc1	-8.8	-1.38	i	i	i	i
COc1ccc(C(=O)CCc2ccccc2)c(O)c1	-4.8	2.04	i	i	i	i
O=[N+]([O-])c1c(NCCCO)cc(Sc2nc3ccccc3s2)c2nonc12	-12.0	1.05	i	i	i	i
CC1(C)CC(c2nc(-c3ccc(Cl)cc3)cs2)CCS1 (stereo unspecified)	-10.2	0.15	i	9*	i	i
CN(CCOc1ccccc1Cl)Cc1ccccc1	-2.1	-0.62	i	i	i	i
CCN(C(=O)CSc1nc2cc(Cl)ccc2c(=O)n1CC(C)C)C1CCS(=O)(=O)C1 (stereo unspecified)	-14.4	0.79	i	i	i	-10.6*
O=CNCCCc1nc2ccccc2n1Cc1cccc2ccccc12	-10.2	-0.83	i	i	i	i
CCCCN(CCCC)C(=S)N/N=C/c1c(C)[nH]n(-c2ccccc2)c1=O	-7.0	0.9	i	i	29*	i
C=CCNCCCCOc1ccccc1-c1ccccc1	-11.5	-5.72*	i	i	i	i
Cc1ccc(CN2CCSc3ccc(C(=O)NCC4CCCO4)cc32)cc1 (stereo unspecified)	-6.0	-0.03	i	i	i	i
N=C1/C(=C/c2coc3ccccc3c2=O)C(=O)N=C2SC(c3ccco3)=NN12	-26.5	-11.5	i	7*	i	i
CCOC(=O)COc1cc(N2C(=O)CSCC2=O)c(Cl)cc1Cl	1.7	-1.62	i	i	i	i
Cc1ccc(C(C)C)c(OCC(O)CN2CCc3ccccc3C2)c1 (stereo unspecified)	-19.6	-9.13*	i	6*	i	i
CCOc1ccc2[nH]c(=O)c(CN(CCN3CCCC3)C(=S)Nc3ccccc3OCC)cc2c1	-9.8	-3.08	i	i	10*	i
CC(C)N(Cc1ccccc1)C(=S)NC(=O)C1(C)CC1(Cl)Cl (stereo unspecified)	21.1*	-1.46	i	i	26*	i
C#CCOCCOCCOCCNc1nc(N2CCOCC2)nc(N2CCN(C(=O)[C@H]([C@@H](C)CC)n3cc([C@@H](N)CO)nn3)CC2)n1	-5.8	0.01	i	i	i	i
O=C(CSc1nnc(SCc2ccccc2)s1)N/N=C/C=C/c1ccccc1[N+](=O)[O-]	-12.7	-1.1	-7.8*	i	i	i
O=[N+]([O-])c1ccc(N/N=C/c2sc(N3CCOCC3)nc2-c2ccccc2)c(S(=O)(=O)Nc2ccc(Cl)cc2)c1	-17.8	0.37	i	11*	i	i
O=C(CCS(=O)(=O)c1ccccc1)Nc1nncs1	-1.9	-0.76	i	i	i	i
O=[N+]([O-])/C=C/c1cn(Cc2ccc(Cl)cc2)c2ccccc12	-11.9	-5.67*	i	i	i	i
CCOC(=O)c1sc(NC(=O)c2cc(-c3ccccc3)nc3ccccc23)c(C#N)c1C	-35.2	-3.06	i	8*	i	i
O=[N+]([O-])c1ccc(CN2CCOCCOCCN(Cc3ccc([N+](=O)[O-])cc3)CCOCC2)cc1	-24.7	-0.83	-7.21*	i	i	i
Cc1ccccc1N1CCN(C(=O)c2cc(C3CC3)nn2-c2ccccc2)CC1	·	·	·	·	·	-9.02*
O=C(CN1C(=O)c2ccccc2C1=O)Nc1cccc(Cl)c1	-10.2	-0.42	i	i	i	i
C=CCn1c2ccccc2c(=O)c2cc(C#Cc3ccsc3)ccc21	8.9*	0.7	i	i	i	·
O=C(NC(=S)N1CCCC1)c1ccccc1	-5.2	0.05	i	i	i	i
CCN(Cc1nc2ccccc2c(=O)[nH]1)C(=O)COc1ccccc1-c1ccccc1	·	·	·	·	·	i
O=C1C(c2ccccc2)C(c2ccccc2)NC(c2ccccc2)C1c1ccccc1 (stereo unspecified)	1.2	0.05	i	i	i	i
COc1ccc(-c2cc(-c3nc4ccccn4c3NCc3ccccc3)ccc2OC)cc1	·	·	·	·	·	-8.7*
